# ChEMBL document CHEMBL1126653, “Structure-function studies of amphiphilic antibacterial peptides” (1993)
# Peptide text beside a SMILES is read from it.
# Tests used:
# Escherichia coli = test: Compound tested for in vitro susceptibility against ATCC strain 25922 of Escherichia coli; format: functional; conditions: ATCC25922
# Procedure, shortened: (§1)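 Microbroth dilution in Tryptic Soy Broth; inoculum 5×10^5 CFU/mL; plates incubated at 37 °C for 18-20 h; value reported as minimal inhibitory concentration (µg/mL).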
# Enterobacter cloacae [1] = test: Compound tested for the antimicrobial activity against Enterobacter cloacae; format: functional; procedure, shortened: as §1
# Enterobacter cloacae [2] = test: (§2) Compound tested for the antimicrobial activity against Enterobacter cloacae ROS; format: functional
# Procedure, shortened: (§3)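 MIC by microbroth dilution in Tryptic Soy Broth; inoculum 5×10^5 CFU/mL; plates incubated 18-20 h at 37 °C; assay pH approximately 7.4.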
# [3] = Hemolytic activity towards human erythrocytes is evaluated for magainin 2 at peptide concentration of 100 µg/mL; format: functional
# Procedure, shortened: (§4)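 Washed human erythrocytes from healthy volunteers (3 mL packed cells, PBS pH 7.4 washes, diluted to 20 mL) exposed to peptide in PBS at 25-200 µg/mL, 30 min at 37 °C; supernatant absorbance at 576 nm after centrifugation; 0.1% Triton X-100 taken as 100% hemolysis; duplicates.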
# [4] = Hemolytic activity towards human erythrocytes is evaluated for magainin 2 at peptide concentration of 200 µg/mL; format: functional; procedure, shortened: as §4
# [5] = Hemolytic activity towards human erythrocytes is evaluated for magainin 2 at peptide concentration of 25 ug/mL; format: functional; procedure, shortened: as §4
# [6] = Hemolytic activity towards human erythrocytes is evaluated for magainin 2 at peptide concentration of 50 µg/mL; format: functional; procedure, shortened: as §4
# Klebsiella pneumoniae = test: Compound tested for the antimicrobial activity against Klebsiella pneumoniae; format: functional; procedure, shortened: as §3
# Proteus mirabilis = test: Compound tested for the antimicrobial activity against Proteus mirabilis; format: functional; procedure, shortened: as §1
# Pseudomonas aeruginosa [7] = test: Compound tested for in vitro susceptibility against ATCC strain 27853 of Pseudomonas aeruginosa; format: functional; conditions: ATCC 27853; procedure, shortened: as §1
# [8] = test system: Salmonella enterica subsp. enterica serovar Anatum; test: Compound tested for the antimicrobial activity against S. a natum; format: functional, salmoneila anatum; procedure, shortened: as §1
# Staphylococcus aureus [9] = test: Compound tested for in vitro susceptibility against ATCC strain 29213 of Staphylococcus aureus; format: functional; procedure, shortened: as §1
# Shigella flexneri = test: Compound tested for the antimicrobial activity against Shigella flexneri; format: functional; procedure, shortened: as §3
# [10] = test system: Acinetobacter calcoaceticus subsp. anitratus; test: (§5) Compound tested for the antimicrobial activity against Acinetobacter anitratus; format: functional, aeinetobacter anitrotap; procedure, shortened: as §3
# [11] = test system: Acinetobacter calcoaceticus subsp. anitratus; test: as §5; format: functional; procedure, shortened: as §3
# Enterobacter cloacae [12] = test: as §2; format: functional, enterobacter cloacaeros; procedure, shortened: as §3
# Pseudomonas aeruginosa [13] = test: Compound tested for the antimicrobial activity against Pseudomonas aeruginosa strain 8; format: functional; procedure, shortened: as §1
# Pseudomonas aeruginosa [14] = test: Compound tested for the antimicrobial activity against Pseudomonas aeruginosa strain 9; format: functional; procedure, shortened: as §1
# Pseudomonas aeruginosa [15] = test: Compound tested for the antimicrobial activity against Pseudomonas aeruginosa strain ATCC 25916; format: functional; procedure, shortened: as §1
# Pseudomonas aeruginosa [16] = test: Compound tested for the antimicrobial activity against Pseudomonas aeruginosa strain 1; format: functional; procedure, shortened: as §1
# Pseudomonas aeruginosa [17] = test: Compound tested for the antimicrobial activity against Pseudomonas aeruginosa strain 10; format: functional; procedure, shortened: as §1
# Pseudomonas aeruginosa [18] = test: Compound tested for the antimicrobial activity against Pseudomonas aeruginosa strain 11; format: functional; procedure, shortened: as §1
# Pseudomonas aeruginosa [19] = test: Compound tested for the antimicrobial activity against Pseudomonas aeruginosa strain 2; format: functional; procedure, shortened: as §1
# Pseudomonas aeruginosa [20] = test: Compound tested for the antimicrobial activity against Pseudomonas aeruginosa strain 3; format: functional; procedure, shortened: as §1
# Pseudomonas aeruginosa [21] = test: Compound tested for the antimicrobial activity against Pseudomonas aeruginosa strain 4; format: functional; procedure, shortened: as §1
# Pseudomonas aeruginosa [22] = test: Compound tested for the antimicrobial activity against Pseudomonas aeruginosa strain 5; format: functional; procedure, shortened: as §1
# Pseudomonas aeruginosa [23] = test: Compound tested for the antimicrobial activity against Pseudomonas aeruginosa strain 6; format: functional; procedure, shortened: as §1
# Pseudomonas aeruginosa [24] = test: Compound tested for the antimicrobial activity against Pseudomonas aeruginosa strain 7; format: functional; procedure, shortened: as §1
# Staphylococcus aureus [25] = test: Compound tested for the activity against Staphylococcus aureus strain 4; format: functional; procedure, shortened: as §1
# Staphylococcus aureus [26] = test: Compound tested for the activity against Staphylococcus aureus strain 5; format: functional; procedure, shortened: as §1
# Staphylococcus aureus [27] = test: Compound tested for the activity against Staphylococcus aureus strain 6; format: functional; procedure, shortened: as §1
# Staphylococcus aureus [28] = test: Compound tested for the activity against Staphylococcus aureus strain 7; format: functional; procedure, shortened: as §1
# Staphylococcus aureus [29] = test: Compound tested for the activity against Staphylococcus aureus strain 8; format: functional; procedure, shortened: as §1
# Staphylococcus aureus [30] = test: Compound tested for the activity against Staphylococcus aureus strain 9; format: functional; procedure, shortened: as §1
# Staphylococcus aureus [31] = test: Compound tested for the activity against Staphylococcus aureus strain ATCC 28953; format: functional; procedure, shortened: as §1
# Staphylococcus aureus [32] = test: Compound tested for the activity against Staphylococcus aureus strain 1; format: functional; procedure, shortened: as §1
# Staphylococcus aureus [33] = test: Compound tested for the activity against Staphylococcus aureus strain 10; format: functional; procedure, shortened: as §1
# Staphylococcus aureus [34] = test: Compound tested for the activity against Staphylococcus aureus strain 11; format: functional; procedure, shortened: as §1
# Staphylococcus aureus [35] = test: Compound tested for the activity against Staphylococcus aureus strain 2; format: functional; procedure, shortened: as §1
# Staphylococcus aureus [36] = test: Compound tested for the activity against Staphylococcus aureus strain 3; format: functional; procedure, shortened: as §1
structure (smiles),measurement,setting,value
CC(C)C[C@H](NC(=O)[C@H](Cc1c[nH]cn1)NC(=O)[C@H](CC(C)C)NC(=O)[C@H](Cc1c[nH]c2ccccc12)NC(=O)[C@H](Cc1c[nH]cn1)NC(=O)[C@H](Cc1c[nH]cn1)NC(=O)[C@H](C)NC(=O)[C@H](Cc1c[nH]c2ccccc12)NC(=O)[C@H](Cc1c[nH]cn1)NC(=O)[C@H](Cc1c[nH]cn1)NC(=O)[C@H](Cc1c[nH]c2ccccc12)NC(=O)[C@H](CC(C)C)NC(=O)[C@@H](N)Cc1c[nH]cn1)C(=O)N[C@@H](Cc1c[nH]c2ccccc12)C(=O)N[C@@H](Cc1c[nH]cn1)C(=O)N[C@@H](C)C(=O)N[C@@H](Cc1c[nH]c2ccccc12)C(=O)O (H-HLWHHWAHHWLHLWHAW-OH),MIC,Escherichia coli,25 µg/mL
same,MIC,Enterobacter cloacae [1],< 0.39 µg/mL
same,MIC,Enterobacter cloacae [2],50 µg/mL
same,Hemolysis,[3],0%
same,Hemolysis,[4],0%
same,Hemolysis,[5],0%
same,Hemolysis,[6],0%
same,MIC,Klebsiella pneumoniae,> 100 µg/mL
same,MIC,Proteus mirabilis,> 100 µg/mL
same,MIC,Pseudomonas aeruginosa [7],12.5 µg/mL
same,MIC,[8],> 100 µg/mL
same,MIC,Staphylococcus aureus [9],50 µg/mL
same,MIC,Shigella flexneri,12.5 µg/mL
same,MIC,[10],< 0.39 µg/mL
CC(C)C[C@H](NC(=O)[C@H](CCCCN)NC(=O)[C@H](CCCCN)NC(=O)[C@H](Cc1c[nH]c2ccccc12)NC(=O)[C@H](CCCCN)NC(=O)[C@H](CCCCN)NC(=O)[C@H](CCCCN)NC(=O)[C@H](C)NC(=O)[C@H](CCCCN)NC(=O)[C@H](CCCCN)NC(=O)[C@H](Cc1c[nH]c2ccccc12)NC(=O)[C@H](C)NC(=O)[C@@H](N)CCCCN)C(=O)N[C@@H](C)C(=O)N[C@@H](CCCCN)C(=O)N[C@@H](CCCCN)C(=O)N[C@@H](Cc1c[nH]c2ccccc12)C(=O)O (H-KAWKKAKKKWKKLAKKW-OH),MIC,Escherichia coli,200 µg/mL
same,MIC,Pseudomonas aeruginosa [7],> 200 µg/mL
same,MIC,Staphylococcus aureus [9],200 µg/mL
CC(C)C[C@H](NC(=O)[C@H](CCCCN)NC(=O)[C@H](CCCCN)NC(=O)[C@H](CC(C)C)NC(=O)[C@H](CC(C)C)NC(=O)[C@H](CCCCN)NC(=O)[C@H](CC(C)C)NC(=O)[C@H](CC(C)C)NC(=O)[C@H](CCCCN)NC(=O)[C@@H](N)CCCCN)C(=O)O (H-KKLLKLLKKL-OH),MIC,Escherichia coli,> 200 µg/mL
same,MIC,Pseudomonas aeruginosa [7],> 200 µg/mL
same,MIC,Staphylococcus aureus [9],> 200 µg/mL
CC(C)C[C@H](NC(=O)[C@H](CCCCN)NC(=O)[C@H](CC(C)C)NC(=O)[C@H](Cc1c[nH]c2ccccc12)NC(=O)[C@H](CCCCN)NC(=O)[C@@H](N)CCCCN)C(=O)N[C@@H](Cc1c[nH]c2ccccc12)C(=O)N[C@@H](CCCCN)C(=O)N[C@@H](C)C(=O)N[C@@H](Cc1c[nH]c2ccccc12)C(=O)O (H-KKWLKLWKAW-OH),MIC,[11],< 0.39 µg/mL
same,MIC,Escherichia coli,25 µg/mL
same,MIC,Enterobacter cloacae [1],< 0.39 µg/mL
same,MIC,Enterobacter cloacae [12],50 µg/mL
same,MIC,Klebsiella pneumoniae,> 100 µg/mL
same,MIC,Pseudomonas aeruginosa [13],50 µg/mL
same,MIC,Pseudomonas aeruginosa [14],> 100 µg/mL
same,MIC,Pseudomonas aeruginosa [15],25 µg/mL
same,MIC,Proteus mirabilis,> 100 µg/mL
same,MIC,Pseudomonas aeruginosa [7],12.5 µg/mL
same,MIC,Pseudomonas aeruginosa [16],25 µg/mL
same,MIC,Pseudomonas aeruginosa [17],50 µg/mL
same,MIC,Pseudomonas aeruginosa [18],50 µg/mL
same,MIC,Pseudomonas aeruginosa [19],12.5 µg/mL
same,MIC,Pseudomonas aeruginosa [20],50 µg/mL
same,MIC,Pseudomonas aeruginosa [21],50 µg/mL
same,MIC,Pseudomonas aeruginosa [22],50 µg/mL
same,MIC,Pseudomonas aeruginosa [23],> 100 µg/mL
same,MIC,Pseudomonas aeruginosa [24],50 µg/mL
same,MIC,[8],12.5 µg/mL
same,MIC,Staphylococcus aureus [25],> 100 µg/mL
same,MIC,Staphylococcus aureus [26],> 100 µg/mL
same,MIC,Staphylococcus aureus [27],> 100 µg/mL
same,MIC,Staphylococcus aureus [28],> 100 µg/mL
same,MIC,Staphylococcus aureus [29],> 100 µg/mL
same,MIC,Staphylococcus aureus [30],> 100 µg/mL
same,MIC,Staphylococcus aureus [31],> 100 µg/mL
same,MIC,Staphylococcus aureus [9],12.5 µg/mL
same,MIC,Shigella flexneri,< 0.39 µg/mL
same,MIC,Staphylococcus aureus [32],> 100 µg/mL
same,MIC,Staphylococcus aureus [33],> 100 µg/mL
same,MIC,Staphylococcus aureus [34],> 100 µg/mL
same,MIC,Staphylococcus aureus [35],> 100 µg/mL
same,MIC,Staphylococcus aureus [36],> 100 µg/mL
